Laboratory results taken from ChEMBL document CHEMBL4689842, “EUbOPEN Chemogenomics Library wave 1” (2021).

Test system: U2OS
Assay: Multiplex assay against U2OS
Type: toxicity, cell-based
Conditions: human
Procedure, shortened: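 On a CQ1 microscope at 37°C and 5% CO2, live cells were imaged after compound addition. They had been stained at seeding with Hoechst33342, BioTracker Green Microtubule Cytoskeleton Dye, MitoTracker Red and Annexin V Alexa Fluor 680. CellPathfinder machine-learning gating assigned cells to Hoechst high-intensity objects or normal cells, normal cells to healthy, pyknosed or fragmented nuclei, and pyknosed cells to mitotic or apoptotic. Tubulin, mitochondrial-mass and membrane-permeability phenotypes are per cents of healthy-nucleus cells.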

[1] = 12 h, 1 µM, compound concentration 1 uM, replicate 1
[2] = 12 h, 1 µM, compound concentration 1 uM, replicate 2
[3] = 12 h, 10 µM, compound concentration 10 uM, replicate 1
[4] = 12 h, 10 µM, compound concentration 10 uM, replicate 2
[5] = 24 h, 1 µM, compound concentration 1 uM, replicate 1
[6] = 24 h, 1 µM, compound concentration 1 uM, replicate 2
[7] = 24 h, 10 µM, compound concentration 10 uM, replicate 1
[8] = 24 h, 10 µM, compound concentration 10 uM, replicate 2
[9] = 48 h, 1 µM, compound concentration 1 uM, replicate 1
[10] = 48 h, 1 µM, compound concentration 1 uM, replicate 2
[11] = 48 h, 10 µM, compound concentration 10 uM, replicate 1
[12] = 48 h, 10 µM, compound concentration 10 uM, replicate 2

## CCc1ccc(OCc2ccccc2C(=O)Nc2ccc3nc(C)cc(N)c3c2)cc1.Cl
[1]
  Population Apoptotic (%): 80%
  Population Fragmented Nuclei (%): 25%
  Population Healthy Nuclei (%): 34%
  Population Hoechst High Intensity Objects (%): 10%
  Population Membrane Permeable-Phenotype (%): 27%
  Population Mitochondria Different-Phenotype (%): 95%
  Population Mitotic Cells (%): 19%
  Population Normal (%): 89%
  Population Pyknosed Nuclei (%): 40%
  Population Tubulin-Different-Phenotype (%): 87%
  Total Cell Count: 191
[2]
  Population Apoptotic (%): 71%
  Population Fragmented Nuclei (%): 33%
  Population Healthy Nuclei (%): 33%
  Population Hoechst High Intensity Objects (%): 16%
  Population Membrane Permeable-Phenotype (%): 28%
  Population Mitochondria Different-Phenotype (%): 92%
  Population Mitotic Cells (%): 28%
  Population Normal (%): 84%
  Population Pyknosed Nuclei (%): 33%
  Population Tubulin-Different-Phenotype (%): 85%
  Total Cell Count: 68
[3]
  Population Apoptotic (%): 78%
  Population Fragmented Nuclei (%): 9%
  Population Healthy Nuclei (%): 22%
  Population Hoechst High Intensity Objects (%): 7%
  Population Membrane Permeable-Phenotype (%): 75%
  Population Mitotic Cells (%): 21%
  Population Normal (%): 92%
  Population Pyknosed Nuclei (%): 68%
  Population Tubulin-Different-Phenotype (%): 97%
  Total Cell Count: 129
[4]
  Population Apoptotic (%): 76%
  Population Fragmented Nuclei (%): 8%
  Population Healthy Nuclei (%): 14%
  Population Hoechst High Intensity Objects (%): 12%
  Population Membrane Permeable-Phenotype (%): 100%
  Population Mitochondria Different-Phenotype (%): 100%
  Population Mitotic Cells (%): 23%
  Population Normal (%): 87%
  Population Pyknosed Nuclei (%): 77%
  Population Tubulin-Different-Phenotype (%): 100%
  Total Cell Count: 50
[5]
  Population Apoptotic (%): 90%
  Population Fragmented Nuclei (%): 44%
  Population Healthy Nuclei (%): 16%
  Population Hoechst High Intensity Objects (%): 11%
  Population Membrane Permeable-Phenotype (%): 57%
  Population Mitochondria Different-Phenotype (%): 94%
  Population Mitotic Cells (%): 9%
  Population Normal (%): 88%
  Population Pyknosed Nuclei (%): 38%
  Population Tubulin-Different-Phenotype (%): 73%
  Total Cell Count: 234
[6]
  Population Apoptotic (%): 83%
  Population Fragmented Nuclei (%): 25%
  Population Healthy Nuclei (%): 28%
  Population Hoechst High Intensity Objects (%): 17%
  Population Membrane Permeable-Phenotype (%): 27%
  Population Mitochondria Different-Phenotype (%): 90%
  Population Mitotic Cells (%): 16%
  Population Normal (%): 82%
  Population Pyknosed Nuclei (%): 46%
  Population Tubulin-Different-Phenotype (%): 63%
  Total Cell Count: 92
[7]
  Population Apoptotic (%): 79%
  Population Fragmented Nuclei (%): 7%
  Population Healthy Nuclei (%): 13%
  Population Hoechst High Intensity Objects (%): 12%
  Population Membrane Permeable-Phenotype (%): 54%
  Population Mitochondria Different-Phenotype (%): 100%
  Population Mitotic Cells (%): 20%
  Population Normal (%): 87%
  Population Pyknosed Nuclei (%): 78%
  Population Tubulin-Different-Phenotype (%): 95%
  Total Cell Count: 127
[8]
  Population Apoptotic (%): 70%
  Population Fragmented Nuclei (%): 15%
  Population Healthy Nuclei (%): 38%
  Population Hoechst High Intensity Objects (%): 31%
  Population Membrane Permeable-Phenotype (%): 47%
  Population Mitochondria Different-Phenotype (%): 94%
  Population Mitotic Cells (%): 30%
  Population Normal (%): 68%
  Population Pyknosed Nuclei (%): 45%
  Population Tubulin-Different-Phenotype (%): 94%
  Total Cell Count: 47
[9]
  Population Apoptotic (%): 96%
  Population Fragmented Nuclei (%): 46%
  Population Healthy Nuclei (%): 3%
  Population Hoechst High Intensity Objects (%): 15%
  Population Membrane Permeable-Phenotype (%): 75%
  Population Mitochondria Different-Phenotype (%): 100%
  Population Mitotic Cells (%): 3%
  Population Normal (%): 84%
  Population Pyknosed Nuclei (%): 50%
  Population Tubulin-Different-Phenotype (%): 75%
  Total Cell Count: 377
[10]
  Population Apoptotic (%): 100%
  Population Fragmented Nuclei (%): 29%
  Population Healthy Nuclei (%): 37%
  Population Hoechst High Intensity Objects (%): 28%
  Population Membrane Permeable-Phenotype (%): 71%
  Population Mitochondria Different-Phenotype (%): 92%
  Population Mitotic Cells (%): 0%
  Population Normal (%): 71%
  Population Pyknosed Nuclei (%): 32%
  Population Tubulin-Different-Phenotype (%): 78%
  Total Cell Count: 140
[11]
  Population Apoptotic (%): 84%
  Population Fragmented Nuclei (%): 9%
  Population Healthy Nuclei (%): 12%
  Population Hoechst High Intensity Objects (%): 11%
  Population Membrane Permeable-Phenotype (%): 40%
  Population Mitochondria Different-Phenotype (%): 95%
  Population Mitotic Cells (%): 16%
  Population Normal (%): 88%
  Population Pyknosed Nuclei (%): 77%
  Population Tubulin-Different-Phenotype (%): 90%
  Total Cell Count: 130
[12]
  Population Apoptotic (%): 100%
  Population Fragmented Nuclei (%): 47%
  Population Healthy Nuclei (%): 43%
  Population Hoechst High Intensity Objects (%): 63%
  Population Membrane Permeable-Phenotype (%): 60%
  Population Mitochondria Different-Phenotype (%): 90%
  Population Mitotic Cells (%): 0%
  Population Normal (%): 36%
  Population Pyknosed Nuclei (%): 8%
  Total Cell Count: 52
